Source: article PMC10786778 (Diabetes Therapy, 2023)
“Also recorded” adds a separate entry of the source. Like-named read-outs stand apart in the source and are kept apart here. One block for each compound: values may come before it.

Tests used:
[1] = Plasma pharmacokinetics of HSK7653 after first and last oral dose; type: in vivo, human
HbA1c = HbA1c change in T2DM patients; type: in vivo, human
Summary of the method: (§1)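 48 Chinese adults with T2DM, untreated with hypoglycemic agents for 3 months, randomized double-blind to placebo or 10, 25 or 50 mg oral tablets. Dosing was once every 2 weeks for 12 weeks (six doses), with 240.0 mL water, fasted on days 1 and 29. Values were measured by each site's standard procedure, compared with baseline or placebo, and summarized descriptively (mean, SD, median, range).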

[2] = system: glycosylated albumin (GA); test: Glycated albumin; type: in vivo, human
Summary of the method: as §1

fasting plasma glucose = test: Fasting plasma glucose in T2DM patients; type: in vivo, human
Summary of the method: as §1

Safety and tolerability = type: in vivo, human
Summary of the method: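 Safety in 48 T2DM patients given placebo or 10/25/50 mg tablets orally every 2 weeks for 12 weeks, then 2 weeks of safety follow-up. Monitoring covered adverse events, physical examination, blood and urine routine, biochemistry, amylase and lipase, vital signs, 12-lead ECG and hypoglycemic events. ADR incidence was tabulated per dose group and graded by severity.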

C-peptide = test: Serum C-peptide level; type: in vivo, human
Summary of the method: as §1

glucagon = test: Plasma glucagon level; type: in vivo, human
QT interval [3] = test: Plasma concentration QT analysis of single dose in healthy subjects; type: in vivo, human; details: dose of 25 mg or less every two weeks
[4] = mass balance study; ref CTR20201559; cited from earlier work
QT interval [5] = details: cited from earlier work
[6] = day 85, 50 mg, among 11 subjects

mean Rac_AUC ([1]; 10–50 mg every two weeks): 1.0–1.1
mean Rac_Cmax ([1]; 10–50 mg every two weeks): 0.9–1.0
Tmax ([1]; human, plasma, oral, 10 mg, Tmax, median (min, max), multiple (last dose)): 1 h
Cmax ([1]; human, plasma, oral, 25 mg, Cmax, mean ± SD (CV%), multiple (last dose)): 411 ng/mL
Tmax ([1]; human, plasma, oral, 25 mg, Tmax, median (min, max), single (first dose)): 2 h
Vd/F ([1]; human, plasma, po): 61.1 to 81.9 L
half-life ([1]; human, plasma, po): 64 to 87 h
Tmax ([1]; human, plasma, po, median Tmax, dose range 10–50 mg): 1 to 3 h
SMILES: CS(=O)(=O)n1cc2c(n1)CN([C@@H]1C[C@H](N)[C@@H](c3cc(F)ccc3F)O[C@@H]1C(F)(F)F)C2 [HSK7653, (2R,3S,5R,6S)-2-(2,5-difluorophenyl)-5-[2-(methylsulfonyl)-2,6-dihydropyrrolo[3,4-c]pyrazol-5(4H)-yl]-6-(trifluoromethyl)-tetrahydro-2H-pyran-3-amine]
accumulation in vivo ([1]; 10–50 mg every two weeks): not accumulated in vivo; also recorded: did not accumulated in body
HbA1c, Mean ± SD (HbA1c; Day 43, 10 mg): 7.7 ± 0.4
HbA1c, Mean ± SD (HbA1c; Day 43, 25 mg): 7.5 ± 0.6
HbA1c, Mean ± SD (HbA1c; Day 43, 50 mg): 8.3 ± 1.0
HbA1c, Mean ± SD (HbA1c; Day 85, 10 mg): 7.3 ± 0.3
HbA1c, Mean ± SD (HbA1c; Day 85, 25 mg): 7.4 ± 0.7
HbA1c, Mean ± SD (HbA1c; Day 85, 50 mg): 8.4 ± 1.1
subjects with HbA1c decreased significantly (HbA1c; [6]): 5 subjects
subjects with HbA1c increased compared with baseline (HbA1c; [6]): 6 subjects
GA level lower than the baseline by ([2]; day 43, 10 mg): 2.3%
mean GA value ([2]; day 43, 10 mg): 21.2%
GA level lower than the baseline by ([2]; day 43, 25 mg): 0.8%
mean GA value ([2]; day 43, 25 mg): 21.0%
GA level higher than the baseline by ([2]; day 43, 50 mg): 0.4%
mean GA value ([2]; day 43, 50 mg): 23.6%
mean GA value ([2]; day 85, 10 mg): 20.0%
mean GA value ([2]; day 85, 25 mg): 20.5%
mean GA value ([2]; day 85, 50 mg): 24.2%
fasting blood glucose lower than baseline by (fasting plasma glucose; day 43, 10 mg): 0.7 mmol/L
mean fasting blood glucose (fasting plasma glucose; day 43, 10 mg): 9.2 mmol/L
fasting blood glucose lower than baseline by (fasting plasma glucose; day 43, 25 mg): 0.5 mmol/L
mean fasting blood glucose (fasting plasma glucose; day 43, 25 mg): 8.1 mmol/L
fasting blood glucose increased from baseline by (fasting plasma glucose; day 43, 50 mg): 0.8 mmol/L
fasting blood glucose decreased compared with the baseline by (fasting plasma glucose; day 85, 10 mg): 0.7 mmol/L
mean fasting blood glucose (fasting plasma glucose; day 85, 10 mg): 9.2 mmol/L
fasting blood glucose decreased compared with the baseline by (fasting plasma glucose; day 85, 25 mg): 0.2 mmol/L
mean fasting blood glucose (fasting plasma glucose; day 85, 25 mg): 8.5 mmol/L
incidence of ADR (Safety and tolerability; 10 mg dose group): 33.3%
incidence of TEAEs (Safety and tolerability; 10 mg dose group): 58.3%
incidence of ADR (Safety and tolerability; 25 mg dose group): 58.3%
incidence of TEAEs (Safety and tolerability; 25 mg dose group): 91.7%
incidence of ADR (Safety and tolerability; 50 mg dose group): 75.0%
incidence of TEAEs (Safety and tolerability; 50 mg dose group): 83.3%
serious adverse events (Safety and tolerability; 10–50 mg once every two weeks): no serious adverse events
ADR incidence: anemia (Safety and tolerability; HSK7653 dose group total): 5.6%
ADR incidence: decreased T wave amplitude of ECG (Safety and tolerability; HSK7653 dose group total): 5.6%
ADR incidence: dizziness (Safety and tolerability; HSK7653 dose group total): 2.8%
ADR incidence: dyspepsia (Safety and tolerability; HSK7653 dose group total): 11.1%
ADR incidence: electrocardiogram T wave abnormal (Safety and tolerability; HSK7653 dose group total): 8.3%
ADR incidence: hyperbilirubinemia (Safety and tolerability; HSK7653 dose group total): 5.6%
ADR incidence: hyperlipidemia (Safety and tolerability; HSK7653 dose group total): 8.3%
ADR incidence: hypertriglyceridemia (Safety and tolerability; HSK7653 dose group total): 11.1%
ADR incidence: increased blood bilirubin (Safety and tolerability; HSK7653 dose group total): 5.6%
ADR incidence: positive urine red blood cells (Safety and tolerability; HSK7653 dose group total): 5.6%
ADR incidence: upper respiratory tract infection (Safety and tolerability; HSK7653 dose group total): 5.6%
ADR incidence: urinary tract infection (Safety and tolerability; HSK7653 dose group total): 8.3%
ADR incidence: white blood cells urine positive (Safety and tolerability; HSK7653 dose group total): 8.3%
ADR incidence: prolonged QT interval of ECG (Safety and tolerability; HSK7653 dose group total (4/36)): 11.1%
tolerability (Safety and tolerability; doses of 10–50 mg, Chinese T2DM subjects): well tolerated and safe
level of C-peptide with increasing treatment time (C-peptide; 10 mg dose group): gradually increased to a similar level as the placebo group
level of C-peptide compared with the placebo group (C-peptide; 25 and 50 mg dose groups): no significant change
glucagon level with increasing treatment time (glucagon; 10 mg dose group, 90–180 min after meal): gradually decreased to below the level of the placebo group
glucagon level compared with the placebo group (glucagon; 25 and 50 mg dose groups, during treatment): lower than the placebo group during treatment
risk of prolongation of QT interval (QT interval [3]): no significant risk of prolongation of QT interval
fecal excretion [4]: 7.4%
hepatic metabolism, metabolites in feces [4]: 5.7%
hepatic metabolism, metabolites in urine [4]: 9.7%
renal excretion [4]: 68.1%

SMILES: Cc1cc(N2CCN([C@@H]3CN[C@H](C(=O)N4CCSC4)C3)CC2)n(-c2ccccc2)n1 [Teneligliptin]
effect on QT interval (QT interval [5]; only at 4 times the normal dose (160.0 mg/day)): significantly prolonged the QT interval

SMILES: CC#CCn1c(N2CCC[C@@H](N)C2)nc2c1c(=O)n(Cc1nc(C)c3ccccc3n1)c(=O)n2C [linagliptin]
effect on QTc interval (QT interval [5]; doses of 5 and 100 mg, compared with placebo): did not increase the QTc interval

SMILES: N[C@@H](CC(=O)N1CCn2c(nnc2C(F)(F)F)C1)Cc1cc(F)c(F)cc1F [sitagliptin]
effect on QTc interval (QT interval [5]; clinical dose 100 mg): does not correlate with an increase in QTc interval
effect on QT interval (QT interval [5]; super-therapeutic dose of 800 mg, clinical significance not significant): the QT interval is prolonged
